Among the data in the RNAGym collection of RNA variant scans (doi:10.1126/science.aae0568) are yeast fitness values, retold here.

First the molecules themselves.
B1: tRNA (parent)
chain: GUUCCGUUGGCGUAAUGGUAACGCGUCUCCCUCCUAAGGAGAAGACUGCGGGUUCGAGUCCCGUACGGAACG

Fewer inactive variants are shown than the library holds.

This series covers variants of B1. As to the kind of experiment: yeast fitness relative to wild type (ratio to wild type); higher = fitter; tRNA-Arg(CCU), competitive growth, 37 C, YPD. Put shortly: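 Variants of the tRNA-Arg(CCU) gene, chemically synthesised with a 3% per-site mutation rate at 69 sites, were placed at the native genomic locus in Saccharomyces cerevisiae. The pooled strains were competed in YPD at 37°C for 24 hours in six parallel replicates. Gene amplicons from the start population and from each end population were read by 100-nucleotide paired-end sequencing. Darwinian fitness relative to wild type came from changes in genotype frequencies; genotypes needed ≥ 100 starting reads, and estimates < 0.5 were set to 0.5.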
For the variant GAUCCGUAGGCGUAAUGGUAACGCGUCUCCCUCCUAAGGAGUAGACUGCGGCUUCGAGUCCCGUACGGAACG, the yeast fitness was no more than 0.5.
Then GAUCCGGUGGCGUAAUGGUAACGCGUCUCCCUCCUAAGGAGGAGUCUGCGGAUUCGAGUCCCGCACGGUACG, with no more than 0.5; and GAUCCGUUGGCGUAAUGGUAACGCGUCUCCCUCCUAAGGAGAAGACUGCGGGUUCGAGUCCCGUACGAAACG, with 0.825; and GAUCCGUUGGCGUAAUGGUAACGCAUCUCCCUCCUAAGGAGAAGACUGCGGGUUCGAGUCCCGUACGGAUCG, with 0.695.
Then GAUCCGUUGGCGUAAUGGUAACGCGUCUCCCUCCUAAGGAAAAGACUGCGGGUUCGAGUCCCGUAUGGAACG, with no more than 0.5; and GAGCCGUUGGCGUAAUGGUAACGCGUCUGGCUCCUAAGGAGAAGAGUGCGGGUUCGAGUCCCGUACGGAACG, with 0.612.
Then GAGCCGUUGGCGUAAUGGUAACGCGUCUGGCUCCUAAGGAGAAGAAUGCGGGUUCGAGUCCCGUACGGAACG, with no more than 0.5.
With GAUCCGUUGGCGUAAGGGUAACGCGUCUCCCUCCUAAGGAGAAGACUGCGGGUUCGAGUCCCGUAAGGAACG, the yeast fitness stood at 0.625.
Then GAUCCGUUGGCGUAAUGGUAACGCGUCUCCCUCCUAAGGAGAAGACUACGGGUUCGUGUCCCGUUAGGAACG, with no more than 0.5.
Turning to GAUCCGAUGGCGUAAUGGUAACGCGUCUCCCUCCUAAGGAGAAGACUGCGGGUUCGAGUCCCGUACGGAACG, the yeast fitness came out at 0.666.
The value for GAUCCGAUGGCGUAAUGGUAACGCGUCUCCCUCCUAAGGAGAAGACUGCGGGUACGAGUCCCGUACGGAACG was no more than 0.5; that for GAUCCGUUGGCGUAAUGGUAACGCGUCUCCCUCCUAAGGAGAAGACUGCCGGUUGGAGUCCGGUACGGAACG was no more than 0.5; that for GAUCCGUUGGCGUAAUGGUAACGCAUCUCCCCCCUAAGGAGAAGACUGCGGGUUCGAGUCCCGUACGGAACG was 0.903.
The value for GAACCGAUGGCGUAAUGGUAACGCGUCUCCCUCCUAAGGAGAAGACUGCGGGUUCGGGUCCCGUACGGAACG was no more than 0.5; that for GAGCCGUUGGCGUAAUGGUAACGCGUCUCCCUCCUUAGGAGAAGACUGCGGGUUCGAGUCCCGUACGGAACG was no more than 0.5; that for GAUCCGUUGGCGUAAAGGUAACGCGUCUCCCUCCUAAGGAGAAGACUGCGGGUUGGAGUACCGUACGGAACG was no more than 0.5.
GACCCGUUGGCGUAAUGGUAACGGGUCUCCCUGCUAAGGAGAAGACUGCGGGUUCGAGUCCCGUAUGGAACG: the yeast fitness was no more than 0.5.
The value for GAUCCGUCGGCGUAAUGGUAACGCGUCUCCCUCCUAAGGAGUAGACUGCGGGUUCGAGUCCCGUACGGAACG was 0.64.
For the variant GAUCCGUUGGCGUAAGGGUAACGCGUCUCCCUCCUAAGGAGACGACUGCGGGUGCGAGUCCCGUACGGAACG, the yeast fitness was no more than 0.5.
Then GAUCCGUUGGCGUAACGGUAACGCGUCUCACUCCUAAGGAGAAGACUGCGGGUUCAAGUCCCGUACGCAACG, with 0.541; and GAUCCGUUGGCGUAAUGGUAACCCGUCUCCUUCCUAAGGAGAAGACUGCGGGUUCGAGUCCCGUACGGAACG, with no more than 0.5.
On to GAUCCGUUGGCGUAAUGGUAACGCGUCUCCCUCCUAACGCGAAGACUGUGGGUUCGAGUCCCGUACGGAACG, for which the yeast fitness stood at 0.527.
GAUCCGUUGGCGUAAUGGUAACACGUCUGCCUCCUAAGGAGAAGACUGCGGGUUCGAGUCCCGUACGGAACG: the yeast fitness stood at 0.666.
Then GAUCCGUUGGCGUAAUGGUAACGCGUCUCCCUCCUAAGGAGAAGACUGCGGAUUCGAGUCACGUACGGAACG, with no more than 0.5.
Take GAUCCGUUGGCGUAAUGGUAACACGUCUCCCUCCUAAGGAGAAGACUGCGGGUUCGAGUCCCGUACGUAACG: the yeast fitness is no more than 0.5.
The value for GAUCCGUUGGCGUAAGGGUAACGCGUCUCCCUCCUAAGGAGAAGACUGCGGGUUCGAGUCCCGUACGGCACG was 0.85; that for GAUCCGUUGGCGUAAUGGUAACGCGUCUCCCUCCUAAGGAGAAGACUGCGGGUUCAAGUCCCGUACGGAACG was 0.898.
The value for GAUCCGUUGGCGUAAUGGUAACGCGUCUCCCUCCUAAGGAGAAGACUACCGGUUCGAGCACCGUACGGAACG was no more than 0.5; that for GAUCCGUCGGCGUAGUGGUAACGCGUCUCCCUCCUAAGGAGAAGACUGCGGGUUCGAGUCCCGUACGGAACG was 0.667; that for GAUCCGUUGGCGAAAUGGUAACGCGUCUCCCUCCGAAGGAGAAGACUGCGGGUUCGAGUCCCGACCGGAACG was no more than 0.5.
The value for GAACCGUUGGCGUAACGGUAACGUGUCUCCCUCCUAAGGAGAAGACUGCGGGUUCGAGUCCCGUACGGUACG was no more than 0.5; that for GACUCGUUGGCGUAAUGGUAACGCGUCUCCCUCCUAAGGAGAAGACUGCGGGUUCGAGUCACGUACCGAACG was 0.59.
With GACCCAUUGGCGUAAUGGUAACGCGCCUCCCUCCUAAGGAGAAGACUGCGGGUUCAAGUCCCGUACGGAACG, the yeast fitness is no more than 0.5.
Then GAUCCGUUGGCGUAAUAGUAACGCGUCUCCCUCCUAAGGAGAAGGCUGCGGGUUCGAGUCCCGUACGGAACG, with 0.587.
Then GAUCCGUUGGCGUAAUGGUAACGCGUCUCCCUCCUAAGGAAAAGACUGCGGGUUCGAGUCCCGUACGGAACG, with 0.773; and GAUCCGUUGGCGUAAAGGUAACGCGUCUCCCUCCUAAGGAGAAGACUGCGGGUUCCGGUCCCGUACGGAACG, with no more than 0.5; and GAUCCGUUGGCGUAAUCGUAACGCGUCUCCCUCCUAAGGAGAAGAUUGCGGGUUCGAGACCCGUACGGAACG, with no more than 0.5.
The value for GAGCCGUUGGAAUAACGGUAAGGCGUCUCCCUCCUAAGGAGAAGACUGCGGGUUCGAGUCCUGUACGGAACG was no more than 0.5.
